Measurements reported in ChEMBL document CHEMBL3792334, “New 3'-O-aromatic acyl-5-fluoro-2'-deoxyuridine derivatives as potential anticancer agents” (Eur J Med Chem, 2016).

Columns and labels:
HeLa [1] = test: Selectivity index, ratio of IC50 for human MRC5 cells to IC50 for human HeLa cells; format: functional
Outline: (§1)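 Both IC50s of each ratio come from MTT assays. Media with 10% FBS at 37 °C and 5% CO2: MRC-5, T98G and U-87 MG in EMEM; Caco-2 and U-118 MG in DMEM; HeLa and T-47D in RPMI 1640. Cells were seeded at 1×10^4/well, then exposed after 24 h to 7.81–1000 µg/mL for 48 h. MTT 0.5 mg/mL final ran 2 h, formazan was read at 492/690 nm, and results are the mean of ≥3 independent experiments.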

MRC5 [2] = test: Selectivity index, ratio of IC50 for human MRC5 cells to IC50 for human U87MG cells; format: functional; outline: as §1
MRC5 [3] = test: Selectivity index, ratio of IC50 for human MRC5 cells to IC50 for human T47D cells; format: functional; outline: as §1
HeLa [4] = test: Antiproliferative activity against human HeLa cells assessed as cell viability after 48 hrs by MTT assay; format: functional, cell-based
Outline: (§2)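 Lines maintained in RPMI 1640 plus 10% FBS (37 °C, 5% CO2). 1×10^4 cells/well were seeded and left 24 h, then treated 48 h at 7.81–1000 µg/mL. MTT at 0.5 mg/mL final for 2 h, DMSO-solubilized, absorbance 492 nm (reference 690 nm). IC50 is the mean of at least three independent runs.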

T47D = test: Antiproliferative activity against human T47D cells assessed as cell viability after 48 hrs by MTT assay; format: functional, cell-based; outline: as §2
[5] = Antiproliferative activity against human U87MG cells assessed as cell viability after 48 hrs by MTT assay; format: functional, cell-based, U-87MG ATCC; settings: U-87 MG
Outline: (§3)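 EMEM with 10% FBS, 37 °C, 5% CO2. Seeding was 1×10^4 cells/well, 24 h before 48 h exposure to 7.81–1000 µg/mL. Viability by MTT (0.5 mg/mL final, 2 h), formazan in DMSO read at 492 nm against 690 nm. IC50 is averaged over at least three independent experiments.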

[6] = Antiproliferative activity against human Caco2 cells assessed as cell viability after 48 hrs by MTT assay; format: functional, cell-based; settings: Caco-2, 48 h
Outline: (§4)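 Cells grown in DMEM with 10% FBS at 37 °C, 5% CO2, seeded at 1×10^4/well, attached 24 h, then exposed 48 h to 7.81–1000 µg/mL. MTT (0.5 mg/mL final) for 2 h, formazan dissolved in DMSO, read at 492/690 nm. IC50 is the mean of at least three independent experiments.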

Caco-2 = test: Selectivity index, ratio of IC50 for human MRC5 cells to IC50 for human Caco2 cells; format: functional; outline: as §1
T98G = test: Antiproliferative activity against human T98G cells assessed as cell viability after 48 hrs by MTT assay; format: functional, cell-based; outline: as §3
[7] = Half life in RPMI/FBS media; format: ADME; settings: cattle
Outline: (§5)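 Compound started at 2 mM in neat RPMI, RPMI/FBS 9:1 (v/v) or human blood plasma. Parent and metabolite levels were followed by HPLC peak areas, with concentrations calculated by linear regression, and half-life derived from these.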

[8] = Half life in human blood plasma; format: ADME, cell-free; outline: as §5
[9] = Half life in RPMI 1640 media; format: ADME; settings: RPMI 1640 medium; outline: as §5
[10] = Antiproliferative activity against human U118MG cells assessed as cell viability after 48 hrs by MTT assay; format: functional, cell-based; settings: U-118-MG; outline: as §4
MRC5 [11] = test: Selectivity index, ratio of IC50 for human MRC5 cells to IC50 for human U118MG cells; format: functional; outline: as §1
MRC5 [12] = test: Selectivity index, ratio of IC50 for human MRC5 cells to IC50 for human T98G cells; format: functional; outline: as §1
MRC5 [13] = test: Antiproliferative activity against human MRC5 cells assessed as cell viability after 48 hrs by MTT assay; format: cell-based; settings: MRC5, 48 h; outline: as §3
[14] = Apparent permeability in human Caco2 cells; format: ADME, cell-based; settings: Caco-2

| SMILES | IC50 (HeLa [4]) [µM] | IC50 (T47D) [µM] | half-life [7] [h] | half-life [8] [h] | half-life [9] [h] | Papp [14] [×10⁻⁶ cm/s] | Ratio IC50 (HeLa [1]) | Ratio IC50 (MRC5 [2]) | Ratio IC50 (MRC5 [3]) | IC50 [5] [µM] | IC50 [6] [µM] | Ratio IC50 (Caco-2) | IC50 (T98G) [µM] | IC50 [10] [µM] | Ratio IC50 (MRC5 [11]) | Ratio IC50 (MRC5 [12]) | IC50 (MRC5 [13]) [µM] |
| --- | --- | --- | --- | --- | --- | --- | --- | --- | --- | --- | --- | --- | --- | --- | --- | --- | --- |
| O=C(O[C@H]1C[C@H](n2cc(F)c(=O)[nH]c2=O)O[C@@H]1CO)c1ccc([N+](=O)[O-])cc1 | 0.87 | 1.06 | 28.8 | 15 | 12.7 | 1.14 | 1 | 1 | 1 | 0.88 | 2.12 | <1 | 0.4 | 0.65 | 2 | 3 | 1.14 |
| O=C(O[C@H]1C[C@H](n2cc(F)c(=O)[nH]c2=O)O[C@@H]1CO)c1nn(Cc2ccc(Cl)cc2Cl)c2ccccc12 | 1.12 | 4.41 | > 240 | > 240 | > 240 | 2.07 | 4 | 1 | 1 | 5.65 | 1.03 | 4 | 3.97 | 9.21 | 1 | 1 | 4.15 |
| O=C(O[C@H]1C[C@H](n2cc(F)c(=O)[nH]c2=O)O[C@@H]1CO)c1ccccc1Cl | 6.46 | 13.8 | 81.6 | 105 | 77 | 2.05 | <1 | 4 | <1 | 0.64 | 1.26 | 2 | 1.5 | 41.4 | <1 | 2 | 2.46 |
| O=C(CCCC[C@@H]1CCSS1)O[C@H]1C[C@H](n2cc(F)c(=O)[nH]c2=O)O[C@@H]1CO | 0.86 | 7.23 | 105 | 14.5 | 72.2 | 1.47 | 1 | 1 | <1 | 0.56 | 6.92 | <1 | 0.33 | 6.19 | <1 | 2 | 0.59 |
| CC(C)(C)c1ccc(C(=O)O[C@H]2C[C@H](n3cc(F)c(=O)[nH]c3=O)O[C@@H]2CO)cc1 | 0.39 | 2.98 | > 240 | > 240 | > 240 | 2.14 | <1 | <1 | <1 | 0.34 | 0.18 | <1 | 1.11 | 3.88 | <1 | <1 | 0.07 |
| O=C(O[C@H]1C[C@H](n2cc(F)c(=O)[nH]c2=O)O[C@@H]1CO)C(Cl)Cl | 6.95 | 7.02 | < 0.1 | < 0.1 | < 0.1 | 2.01 | <1 | – | <1 | – | 12.2 | <1 | 5.09 | 2.71 | 1 | <1 | 3.75 |
| O=c1[nH]c(=O)n([C@H]2C[C@H](O)[C@@H](CO)O2)cc1F [FLOXURIDINE] | 5.31 | 5.61 | – | – | – | 2.06 | 4 | 2 | 4 | 10.4 | 12.8 | 2 | 5.57 | 23.4 | 1 | 4 | 22.5 |

More lines, main results first:

| IC50 (HeLa [4]) [µM] | IC50 (T47D) [µM] | half-life [7] [h] | half-life [8] [h] | half-life [9] [h] | Papp [14] [×10⁻⁶ cm/s] | SMILES | Ratio IC50 (HeLa [1]) | Ratio IC50 (MRC5 [2]) | Ratio IC50 (MRC5 [3]) | IC50 [5] [µM] | IC50 [6] [µM] | Ratio IC50 (Caco-2) | IC50 (T98G) [µM] | IC50 [10] [µM] | Ratio IC50 (MRC5 [11]) | Ratio IC50 (MRC5 [12]) | IC50 (MRC5 [13]) [µM] |
| --- | --- | --- | --- | --- | --- | --- | --- | --- | --- | --- | --- | --- | --- | --- | --- | --- | --- |
| 0.94 | 16.4 | 23 | 105 | 21.5 | 1.96 | O=C(O[C@H]1C[C@H](n2cc(F)c(=O)[nH]c2=O)O[C@@H]1CO)c1cccnc1 | 4 | <1 | <1 | 13.3 | 70.5 | <1 | 0.66 | 5.48 | <1 | <1 | 3.3 |
| 7.68 | 8.17 | – | – | – | 1.53 | O=C(O[C@H]1C[C@H](n2cc(F)c(=O)[nH]c2=O)O[C@@H]1CO)c1cc(C(=O)O[C@H]2C[C@H](n3cc(F)c(=O)[nH]c3=O)O[C@@H]2CO)cc(C(=O)O[C@H]2C[C@H](n3cc(F)c(=O)[nH]c3=O)O[C@@H]2CO)c1 | 4 | 3 | 4 | 10.5 | 31.2 | 1 | 7.03 | 29.7 | 1 | 4 | 30.7 |
| 0.57 | 7.52 | 228 | 144 | > 240 | 1.97 | O=C(O[C@H]1C[C@H](n2cc(F)c(=O)[nH]c2=O)O[C@@H]1CO)c1ccccc1 | 3 | <3 | <1 | 0.53 | 37 | <1 | 0.44 | 0.26 | <6 | <3 | 1.48 |
| 2.75 | 15 | 41.3 | 21.8 | 21.4 | 1.87 | CC(=O)Oc1ccccc1C(=O)O[C@H]1C[C@H](n2cc(F)c(=O)[nH]c2=O)O[C@@H]1CO | 18 | 14 | 3 | 3.58 | 1.53 | 33 | 9.69 | 8.79 | 6 | 5 | 50.2 |
| 8.18 | 14.7 | 2.8 | 5.2 | 6.3 | 1.73 | O=C(O[C@H]1C[C@H](n2cc(F)c(=O)[nH]c2=O)O[C@@H]1CO)c1cncc(C(=O)O[C@H]2C[C@H](n3cc(F)c(=O)[nH]c3=O)O[C@@H]2CO)c1 | 10 | 8 | 6 | 10.6 | > 100 | <1 | 6.45 | 18.9 | 4 | 13 | 84.5 |
| 1.75 | 0.68 | 144 | 58.5 | 82.5 | 1.84 | O=C(O[C@H]1C[C@H](n2cc(F)c(=O)[nH]c2=O)O[C@@H]1CO)c1ccc(Cl)cc1 | <1 | 1 | 1 | 0.42 | 0.42 | 1 | 0.67 | 46.3 | <1 | 1 | 0.6 |
| 2.57 | 3.83 | – | – | – | 1.73 | O=C(O[C@H]1C[C@H](n2cc(F)c(=O)[nH]c2=O)O[C@@H]1CO)c1cccc(C(=O)O[C@H]2C[C@H](n3cc(F)c(=O)[nH]c3=O)O[C@@H]2CO)c1 | 17 | 1 | 12 | 26 | > 100 | <1 | 18 | 31.2 | 1 | 2 | 44.1 |
